Laboratory results published in ChEMBL document CHEMBL2069249, “Saquayamycins G-K, cytotoxic angucyclines from Streptomyces sp. Including two analogues bearing the aminosugar rednose” (J Nat Prod, 2012).

Key:
[1] = biological target: Nitric oxide synthase, inducible (Homo sapiens, UniProt P35228); assay: Inhibition of iNOS
[2] = test system: PC-3; assay: Growth inhibition of human PC3 cells incubated for 48 hrs by resazurin dye reduction based fluorimetric assay; type: functional; conditions: PC-3, 48 h
Method in brief: (§1)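 Cells seeded at 5 × 10^3 per well in full growth medium, adhered overnight, then medium replaced with fresh medium containing serial compound concentrations or DMSO control; 48 h at 37 °C. Resazurin added, 3 h at 37 °C; fluorescence ex 560/em 590 nm, time-zero reading subtracted. GI50 by nonlinear sigmoidal dose-response fit; landomycin A positive control; four replicates.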

[3] = test system: NCI-H460; assay: Growth inhibition of human NCI-H460 cells incubated for 48 hrs by resazurin dye reduction based fluorimetric assay; type: functional; conditions: NCI-H460, 48 h; method in brief: as §1
[4] = Inhibition of bovine brain FPTase; set-up: species or system Bos taurus

Chain of Nitric oxide synthase, inducible (P35228 whole entry): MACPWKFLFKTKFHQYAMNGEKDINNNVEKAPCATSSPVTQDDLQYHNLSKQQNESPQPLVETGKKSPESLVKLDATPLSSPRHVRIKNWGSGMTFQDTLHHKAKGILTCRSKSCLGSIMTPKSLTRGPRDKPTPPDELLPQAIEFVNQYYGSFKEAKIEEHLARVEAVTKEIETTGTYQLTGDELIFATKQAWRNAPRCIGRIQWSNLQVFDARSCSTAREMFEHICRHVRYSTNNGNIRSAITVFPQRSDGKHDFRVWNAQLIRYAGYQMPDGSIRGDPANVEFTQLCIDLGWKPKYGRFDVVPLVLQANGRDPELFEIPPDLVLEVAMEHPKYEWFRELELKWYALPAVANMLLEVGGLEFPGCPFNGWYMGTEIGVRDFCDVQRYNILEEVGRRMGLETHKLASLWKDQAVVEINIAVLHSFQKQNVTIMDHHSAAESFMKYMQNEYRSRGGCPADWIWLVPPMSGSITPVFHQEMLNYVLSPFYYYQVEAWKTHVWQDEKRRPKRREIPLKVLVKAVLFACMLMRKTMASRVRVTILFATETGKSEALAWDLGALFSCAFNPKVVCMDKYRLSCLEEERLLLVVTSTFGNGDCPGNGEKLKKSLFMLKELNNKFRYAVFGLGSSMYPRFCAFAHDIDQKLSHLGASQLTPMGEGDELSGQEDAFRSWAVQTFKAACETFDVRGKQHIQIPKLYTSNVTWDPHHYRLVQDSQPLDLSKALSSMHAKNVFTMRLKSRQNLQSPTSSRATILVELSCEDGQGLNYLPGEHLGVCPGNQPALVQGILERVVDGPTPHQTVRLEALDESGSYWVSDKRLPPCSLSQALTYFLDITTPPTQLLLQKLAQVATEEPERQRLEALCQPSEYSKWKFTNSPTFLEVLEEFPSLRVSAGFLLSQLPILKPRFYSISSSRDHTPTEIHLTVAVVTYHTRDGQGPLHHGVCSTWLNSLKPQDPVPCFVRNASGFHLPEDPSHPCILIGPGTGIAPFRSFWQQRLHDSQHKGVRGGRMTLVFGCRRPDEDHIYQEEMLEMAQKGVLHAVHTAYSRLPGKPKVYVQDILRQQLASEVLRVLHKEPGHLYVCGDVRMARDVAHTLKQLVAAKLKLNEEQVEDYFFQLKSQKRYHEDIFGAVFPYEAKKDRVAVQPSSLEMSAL

IC50 [1] | GI50 [2] | GI50 [3] | IC50 [4] | SMILES
43.5 µM |  |  |  | C[C@@H]1O[C@@H](O[C@H]2CC[C@H](O[C@H]3[C@H](O)C[C@H](c4ccc5c(c4O)C(=O)C4=C(C5=O)[C@@]5(O)C(=O)C[C@](C)(O)C[C@@]5(O)C=C4)O[C@@H]3C)O[C@H]2C)C=CC1=O
 | 554 nM | 6.72 µM |  | C[C@@H]1O[C@@H](O[C@H]2CC[C@H](O[C@@]3(C)CC(=O)[C@]4(O)C5=C(C=C[C@]4(O)C3)C(=O)c3c(ccc([C@H]4C[C@@H](O)[C@H](O)[C@@H](C)O4)c3O)C5=O)O[C@H]2C)C=CC1=O (relative stereo) [SAQUAYAMYCIN G]
 | 915 nM | 7.94 µM |  | C[C@@H]1O[C@@H](O[C@H]2CC[C@H](O[C@@]3(C)CC(=O)[C@]4(O)C5=C(C=C[C@]4(O)C3)C(=O)c3c(ccc([C@H]4C[C@@H](O)[C@H](O[C@@H]6O[C@@H](C)C(=O)C=C6N)[C@@H](C)O4)c3O)C5=O)O[C@H]2C)C=CC1=O (relative stereo) [SAQUAYAMYCIN I]
 | 550 nM | 4.11 µM |  | Cc1cc(O)c2c(c1)C[C@@H](O)C1=C2C(=O)c2c(O)ccc(O[C@H]3C[C@@H](O)[C@H](O[C@H]4C[C@@H](O[C@H]5CC[C@H](O[C@H]6C[C@@H](O)[C@H](O[C@H]7C[C@@H](O[C@H]8CC[C@H](O)[C@H](C)O8)[C@H](O)[C@@H](C)O7)[C@@H](C)O6)[C@H](C)O5)[C@H](O)[C@@H](C)O4)[C@@H](C)O3)c2C1=O [LANDOMYCIN A]
 | 1760 nM | 13.2 µM |  | C[C@@H]1O[C@H]2O[C@@H]3[C@@H](C)O[C@@H](c4ccc5c(c4O)C(=O)C4=C(C5=O)[C@@]5(O)C(=O)C[C@](C)(O)C[C@@]5(O)C=C4)C[C@H]3O[C@H]2CC1=O [SAQUAYAMYCIN B1]
 | 74.5 nM | 3.93 µM |  | C[C@@H]1O[C@@H](O[C@H]2CC[C@H](O[C@@]3(C)CC(=O)[C@]4(O)C5=C(C=C[C@]4(O)C3)C(=O)c3c(ccc([C@H]4C[C@H]6O[C@H]7CC(=O)[C@H](C)O[C@H]7O[C@@H]6[C@@H](C)O4)c3O)C5=O)O[C@H]2C)C=CC1=O [SAQUAYAMYCIN B]
 | 790 nM | 3.3 µM |  | C[C@@H]1O[C@@H](O[C@H]2CC[C@H](O[C@@]3(C)CC(=O)[C@]4(O)C5=C(C=C[C@]4(O)C3)C(=O)c3c(ccc([C@H]4C[C@H]6O[C@H]7CC(=O)[C@H](C)O[C@H]7O[C@@H]6[C@@H](C)O4)c3O)C5=O)O[C@H]2C)C(N)=CC1=O [SAQUAYAMYCIN H]
 | 179 nM | 5.69 µM |  | C[C@@H]1O[C@H]2O[C@@H]3[C@@H](C)O[C@@H](c4ccc5c(c4O)C(=O)C4=C(C5=O)[C@@]5(O)C(=O)C[C@](C)(O[C@H]6CC[C@H](O[C@H]7CC[C@H](O)[C@H](C)O7)[C@H](C)O6)C[C@@]5(O)C=C4)C[C@H]3O[C@H]2CC1=O [SAQUAYAMYCIN J]
 | 148 nM | 7.28 µM |  | C[C@@H]1O[C@@H](O[C@H]2CC[C@H](O[C@@]3(C)CC(=O)[C@]4(O)C5=C(C=C[C@]4(O)C3)C(=O)c3c(ccc([C@H]4C[C@@H](O)[C@H](O[C@H]6CC[C@H](O)[C@H](C)O6)[C@@H](C)O4)c3O)C5=O)O[C@H]2C)C=CC1=O [SAQUAYAMYCIN K]
101 µM |  |  |  | C[C@@H]1O[C@@H](O[C@H]2[C@H](O)C[C@H](c3ccc4c(c3O)C(=O)C3=C(C4=O)[C@@]4(O)C(=O)C[C@](C)(O)C[C@@]4(O)C=C3)O[C@@H]2C)C=CC1=O [SAQUAYAMYCINS A1]
 |  |  | 1800 nM | C[C@@H]1O[C@@H](O[C@H]2[C@H](O)C[C@H](c3ccc4c(c3O)C(=O)C3=C(C4=O)[C@@]4(O)C(=O)C[C@](C)(O[C@H]5CC[C@H](O[C@H]6CCC(=O)[C@H](C)O6)[C@H](C)O5)C[C@@]4(O)C=C3)O[C@@H]2C)C=CC1=O [SAQUAYAMYCINS E]
 |  |  | 2000 nM | C[C@@H]1O[C@@H](O[C@H]2CC[C@H](O[C@@]3(C)CC(=O)[C@]4(O)C5=C(C=C[C@]4(O)C3)C(=O)c3c(ccc([C@H]4C[C@@H](O)[C@H](O[C@H]6CCC(=O)[C@H](C)O6)[C@@H](C)O4)c3O)C5=O)O[C@H]2C)C=CC1=O [SAQUAYAMYCINS F]

SMILES | IC50 [1] | GI50 [2] | GI50 [3] | IC50 [4]
C[C@@H]1O[C@@H](O[C@H]2[C@H](O)C[C@H](c3ccc4c(c3O)C(=O)C3=C(C4=O)[C@@]4(O)C(=O)C[C@](C)(O[C@H]5CC[C@H](O[C@H]6C=CC(=O)[C@H](C)O6)[C@H](C)O5)C[C@@]4(O)C=C3)O[C@@H]2C)C=CC1=O [SAQUAYAMYCINS A] |  | 106 nM | 6.2 µM | 
